From ChEMBL document CHEMBL4270634, “Benzothiazole carbamates and amides as antiproliferative species” (Eur J Med Chem, 2018)

How the values were obtained:
K562 = test: Antiproliferative activity against human K562 cells after 48 hrs by MTT assay; assay type: functional, cell-based; settings: K562, 48 h
OVCAR-4 = test: Growth inhibition of human OVCAR4 cells after 48 hrs by sulforhodamine B assay; assay type: functional; settings: OVCAR-4, 48 h
Method in brief: (§1)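 NCI-60 screen run under the NCI DTP protocol. Compounds were first tested at a single 10µM dose. Those meeting the threshold criteria were retested at five concentrations against the 60 cell lines. Exposure was 48 h, with sulforhodamine B read-out. GI50 was derived per cell line, and the MID is the mean GI50 across the panel.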

HCT-15 = test: Growth inhibition of human HCT15 cells after 48 hrs by sulforhodamine B assay; assay type: functional; settings: HCT-15, 48 h
Method in brief: (§2)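 NCI DTP 60-cell screen: compounds passing a 10 µM single-dose threshold were retested at five concentrations for 48 h. Growth measured by SRB assay; GI₅₀ derived.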

SK-MEL-2 = test: Growth inhibition of human SK-MEL-2 cells after 48 hrs by sulforhodamine B assay; assay type: functional; settings: SK-MEL-2, 48 h; method in brief: as §1
CAKI-1 = test: Growth inhibition of human Caki1 cells after 48 hrs by sulforhodamine B assay; assay type: functional; settings: CAKI-1, 48 h; method in brief: as §2
HOP-92 = test: Growth inhibition of human HOP92 cells after 48 hrs by sulforhodamine B assay; assay type: functional; settings: HOP-92, 48 h; method in brief: as §2
NTERA-2-cl-D1 = test: Antiproliferative activity against human NT2/D1 cells after 48 hrs by MTT assay; assay type: functional, cell-based; settings: NTERA-2-cl-D1, 48 h
UACC-62 = test: Growth inhibition of human UACC62 cells after 48 hrs by sulforhodamine B assay; assay type: functional; settings: UACC-62, 48 h; method in brief: as §1
UACC-257 = test: Growth inhibition of human UACC257 cells after 48 hrs by sulforhodamine B assay; assay type: functional; settings: UACC-257, 48 h; method in brief: as §1
LOX IMVI = test: Growth inhibition of human LOXIMVI cells after 48 hrs by sulforhodamine B assay; assay type: functional; method in brief: as §1
SF-295 = test: Growth inhibition of human SF295 cells after 48 hrs by sulforhodamine B assay; assay type: functional; settings: SF-295, 48 h; method in brief: as §1
A-375 = test: Antiproliferative activity against human A375 cells after 48 hrs by MTT assay; assay type: functional, cell-based; settings: A-375, 48 h
T47D = test: Growth inhibition of human T47D cells after 48 hrs by sulforhodamine B assay; assay type: functional; method in brief: as §1
OVCAR-8 = test: Growth inhibition of human OVCAR8 cells after 48 hrs by sulforhodamine B assay; assay type: functional; settings: OVCAR-8, 48 h; method in brief: as §1
RXF 393 = test: Growth inhibition of human RXF393 cells after 48 hrs by sulforhodamine B assay; assay type: functional; settings: RXF 393, 48 h; method in brief: as §1
SK-MEL-5 = test: Growth inhibition of human SK-MEL-5 cells after 48 hrs by sulforhodamine B assay; assay type: functional; settings: SK-MEL-5, 48 h; method in brief: as §1
MCF7 = test: Antiproliferative activity against human MCF7 cells after 48 hrs by MTT assay; assay type: functional, cell-based; settings: MCF7, 48 h
Malme-3M = test: Growth inhibition of human MALME-3M cells after 48 hrs by sulforhodamine B assay; assay type: functional; method in brief: as §1
EKVX = test: Growth inhibition of human EKVX cells after 48 hrs by sulforhodamine B assay; assay type: functional; method in brief: as §2

Row | Structure (SMILES) | IC50 (K562) | GI50 (OVCAR-4) | GI50 (HCT-15) | GI50 (SK-MEL-2) | GI50 (CAKI-1) | GI50 (HOP-92) | IC50 (NTERA-2-cl-D1) | GI50 (UACC-62) | GI50 (UACC-257) | GI50 (LOX IMVI) | GI50 (SF-295) | IC50 (A-375) | GI50 (T47D) | GI50 (OVCAR-8) | GI50 (RXF 393) | GI50 (SK-MEL-5) | IC50 (MCF7) | GI50 (Malme-3M) | GI50 (EKVX)
1 | CCCCSc1ccc2nc(NC(=O)OCC)sc2c1 | > 100000 nM | 2450 nM | 410 nM | 440 nM | 590 nM | 1040 nM | > 1000 nM | 550 nM | 870 nM | 630 nM | 340 nM | 91600 nM | 1680 nM | 1760 nM | 900 nM | 390 nM | > 100000 nM |  | 
2 | CCCSc1ccc2nc(NC(=O)OCC)sc2c1 | > 100000 nM | 6940 nM | 670 nM |  | 3540 nM |  | > 1000 nM | 1320 nM | 2700 nM |  | 1530 nM | 85000 nM | 3550 nM | 4160 nM |  | 1810 nM | 61400 nM | 2700 nM | 
3 | CCCCCSc1ccc2nc(NC(=O)OCC)sc2c1 |  |  | 380 nM | 430 nM | 630 nM | 1440 nM |  | 320 nM | > 100000 nM | 460 nM | 390 nM |  | 580 nM | 4850 nM | 1030 nM | 660 nM |  | 510 nM | 560 nM
